Data set [1] deals with Ribosomal protein S6 kinase alpha-3 (Mus musculus, UniProt P18654). The data set is described as follows: Inhibition of RSK2 in mouse BAF cells expressing activated FGFR assessed as reduction of YB1 phosphorylation at Ser102 by electochemiluminescence assay. The class given is cell-based. The essentials:
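Cellular Ser102-phospho-YB1 ECL immunoassay in mouse BAF cells engineered to express activated FGFR. RIPA lysates are bound overnight at 4 °C to high-bind plates. Plates are blocked 2 h at rt with 10% BSA. Detection uses phospho-Ser102 YB1 antibody (1.3 μg/mL, 2 h rt), then sulfo-tag goat anti-rabbit antibody (0.5 μg/mL, 2 h rt), then MSD read buffer.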

For data set [2], the target named is Ribosomal protein S6 kinase alpha-3 (Homo sapiens, UniProt P51812).
Data set [3] deals with Serine/threonine-protein kinase PLK1 (Homo sapiens) (UniProt P53350). Kind of data set: Binding affinity to DNA-tagged PLK (unknown origin) at 10 uM by qPCR analysis. The essentials: (§1)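 Competitive binding panel (KinomeScan) run at 10 μM test concentration, 96 kinases in the panel, or 442 in the expanded panel. Results are reported as […], where smaller values mean stronger binding.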

Data set [4] deals with Caco-2. Kind of data set: Permeability across human Caco2 cells. The class given is ADME, cell-based.
Data set [5] is described as follows: Volume of distribution at steady state in iv dosed Sprague-Dawley rat. It is filed as ADME, organism-based. To be noted: in vivo, read-out: Vdss. The essentials: (§2)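 Single-dose plasma pharmacokinetics in male Sprague-Dawley rats following intravenous administration.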
Data set [6] can be described thus: Plasma half life in iv dosed Sprague-Dawley rat. It is filed as ADME, organism-based. In a few lines: as §2
The nature of data set [7]: Clearance in rat liver microsomes. It is filed as ADME. To be noted: read-out: CLH.
Data set [8] is described as follows: Clearance in iv dosed Sprague-Dawley rat. The class given is ADME, organism-based. To be noted: in vivo. The essentials:
as §2

In data set [9] the target is Ribosomal protein S6 kinase alpha-6 (Homo sapiens) (UniProt Q9UK32). The data set is described as follows: Binding affinity to DNA-tagged RSK4 N-terminal kinase domain (unknown origin) assessed as level of protein captured on solid support at 10 uM by qPCR analysis relative to control. The essentials: as §1
In data set [10] the target is Ribosomal protein S6 kinase alpha-2 (Homo sapiens) (UniProt Q15349). Kind of data set: Binding affinity to DNA-tagged RSK3 N-terminal kinase domain (unknown origin) assessed as level of protein captured on solid support at 10 uM by qPCR analysis relative to control. In a few lines:
as §1

Data set [11] concerns the target Ribosomal protein S6 kinase alpha-1 (Homo sapiens) (UniProt Q15418). The data set is described as follows: Binding affinity to DNA-tagged RSK1 N-terminal kinase domain (unknown origin) assessed as level of protein captured on solid support at 10 uM by qPCR analysis relative to control. The essentials:
as §1

Here are results for 35 compounds from ChEMBL document CHEMBL3603810, “Discovery of Potent and Selective RSK Inhibitors as Biological Probes” (J Med Chem, 2015).

Activity calls are given as the source filed them. No cut-off for these calls is given here. Some results are limits rather than exact numbers.

Chain of Ribosomal protein S6 kinase alpha-3 (Mus musculus, UniProt P18654) (P18654 whole entry): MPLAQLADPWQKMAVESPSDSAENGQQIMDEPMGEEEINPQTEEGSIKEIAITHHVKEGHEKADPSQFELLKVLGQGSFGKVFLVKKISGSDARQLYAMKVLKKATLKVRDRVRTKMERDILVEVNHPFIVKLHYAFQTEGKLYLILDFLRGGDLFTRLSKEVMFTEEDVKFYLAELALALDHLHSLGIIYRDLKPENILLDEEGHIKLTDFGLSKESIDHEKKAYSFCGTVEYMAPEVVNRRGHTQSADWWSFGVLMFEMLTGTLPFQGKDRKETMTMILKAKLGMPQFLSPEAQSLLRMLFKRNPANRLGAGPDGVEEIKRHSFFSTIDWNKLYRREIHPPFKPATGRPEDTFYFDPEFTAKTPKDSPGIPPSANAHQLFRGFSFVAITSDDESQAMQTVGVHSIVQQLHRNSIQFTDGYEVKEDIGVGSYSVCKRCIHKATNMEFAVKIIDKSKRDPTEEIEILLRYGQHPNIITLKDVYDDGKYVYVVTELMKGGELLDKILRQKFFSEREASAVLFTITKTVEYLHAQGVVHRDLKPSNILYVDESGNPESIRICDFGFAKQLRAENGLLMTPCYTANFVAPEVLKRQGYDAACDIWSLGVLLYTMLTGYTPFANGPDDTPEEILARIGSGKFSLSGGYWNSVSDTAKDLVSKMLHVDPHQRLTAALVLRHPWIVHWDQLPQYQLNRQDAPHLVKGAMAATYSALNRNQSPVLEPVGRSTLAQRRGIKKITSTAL
Chain of Ribosomal protein S6 kinase alpha-3 (Homo sapiens, UniProt P51812) (P51812 whole entry): as the sequence (P18654 whole entry) above, with G45V counted along it
Chain of Serine/threonine-protein kinase PLK1 (Homo sapiens) (P53350 whole entry): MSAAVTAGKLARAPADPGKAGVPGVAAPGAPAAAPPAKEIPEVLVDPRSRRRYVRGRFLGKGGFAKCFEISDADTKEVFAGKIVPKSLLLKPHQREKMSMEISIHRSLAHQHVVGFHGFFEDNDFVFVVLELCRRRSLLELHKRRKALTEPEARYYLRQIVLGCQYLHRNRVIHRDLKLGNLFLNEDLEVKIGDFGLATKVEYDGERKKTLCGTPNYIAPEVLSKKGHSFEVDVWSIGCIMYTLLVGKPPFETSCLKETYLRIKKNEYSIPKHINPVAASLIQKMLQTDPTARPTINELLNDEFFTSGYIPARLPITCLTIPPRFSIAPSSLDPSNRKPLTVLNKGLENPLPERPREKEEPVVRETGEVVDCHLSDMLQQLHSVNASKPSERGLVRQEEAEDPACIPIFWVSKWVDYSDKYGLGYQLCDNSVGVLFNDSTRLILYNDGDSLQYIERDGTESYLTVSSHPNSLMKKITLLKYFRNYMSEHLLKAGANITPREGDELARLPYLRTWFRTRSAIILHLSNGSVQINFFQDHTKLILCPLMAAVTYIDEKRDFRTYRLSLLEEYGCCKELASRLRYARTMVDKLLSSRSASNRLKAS
Chain of Ribosomal protein S6 kinase alpha-2 (Homo sapiens) (Q15349 whole entry, the tested form may be a part): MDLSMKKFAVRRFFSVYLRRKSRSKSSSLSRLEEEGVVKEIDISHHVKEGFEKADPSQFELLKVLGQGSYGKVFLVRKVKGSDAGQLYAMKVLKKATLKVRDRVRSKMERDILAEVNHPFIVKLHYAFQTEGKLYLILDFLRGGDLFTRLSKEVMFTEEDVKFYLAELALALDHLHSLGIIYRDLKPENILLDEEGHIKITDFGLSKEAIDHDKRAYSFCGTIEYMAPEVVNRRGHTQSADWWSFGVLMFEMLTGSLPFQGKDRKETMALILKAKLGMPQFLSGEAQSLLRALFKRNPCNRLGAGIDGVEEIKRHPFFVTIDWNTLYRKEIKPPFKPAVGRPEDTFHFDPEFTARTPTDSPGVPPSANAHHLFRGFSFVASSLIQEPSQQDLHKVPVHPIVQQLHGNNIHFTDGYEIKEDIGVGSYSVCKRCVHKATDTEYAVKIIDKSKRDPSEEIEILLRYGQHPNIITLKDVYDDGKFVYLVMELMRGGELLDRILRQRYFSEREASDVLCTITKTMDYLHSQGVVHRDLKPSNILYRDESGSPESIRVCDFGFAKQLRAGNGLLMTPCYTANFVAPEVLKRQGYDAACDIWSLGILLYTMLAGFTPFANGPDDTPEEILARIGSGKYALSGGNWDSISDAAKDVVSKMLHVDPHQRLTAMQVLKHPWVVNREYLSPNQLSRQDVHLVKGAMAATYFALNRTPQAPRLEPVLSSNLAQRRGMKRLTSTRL
Chain of Ribosomal protein S6 kinase alpha-1 (Homo sapiens) (Q15418 whole entry, the tested form may be a part): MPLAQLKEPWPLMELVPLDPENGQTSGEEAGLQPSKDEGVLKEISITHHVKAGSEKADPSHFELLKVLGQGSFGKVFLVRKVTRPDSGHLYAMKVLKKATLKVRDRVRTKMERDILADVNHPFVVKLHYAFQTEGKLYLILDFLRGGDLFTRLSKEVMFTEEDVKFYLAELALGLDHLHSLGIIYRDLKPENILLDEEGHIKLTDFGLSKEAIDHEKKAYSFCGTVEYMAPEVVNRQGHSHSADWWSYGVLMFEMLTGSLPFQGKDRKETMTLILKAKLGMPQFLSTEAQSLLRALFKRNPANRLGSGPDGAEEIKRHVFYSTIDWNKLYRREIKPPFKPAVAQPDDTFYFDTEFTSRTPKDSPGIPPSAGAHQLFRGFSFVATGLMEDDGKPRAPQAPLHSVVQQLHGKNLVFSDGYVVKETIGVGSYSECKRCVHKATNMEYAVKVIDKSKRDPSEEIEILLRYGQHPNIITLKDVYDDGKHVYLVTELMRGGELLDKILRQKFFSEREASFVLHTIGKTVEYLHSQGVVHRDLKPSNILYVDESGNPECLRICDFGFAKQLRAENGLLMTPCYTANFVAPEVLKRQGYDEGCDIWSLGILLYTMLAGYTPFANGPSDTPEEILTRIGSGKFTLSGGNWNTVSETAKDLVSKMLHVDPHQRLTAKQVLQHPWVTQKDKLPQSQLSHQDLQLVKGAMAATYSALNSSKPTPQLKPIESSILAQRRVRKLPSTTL
Chain of Ribosomal protein S6 kinase alpha-6 (Homo sapiens) (Q9UK32 whole entry, the tested form may be a part): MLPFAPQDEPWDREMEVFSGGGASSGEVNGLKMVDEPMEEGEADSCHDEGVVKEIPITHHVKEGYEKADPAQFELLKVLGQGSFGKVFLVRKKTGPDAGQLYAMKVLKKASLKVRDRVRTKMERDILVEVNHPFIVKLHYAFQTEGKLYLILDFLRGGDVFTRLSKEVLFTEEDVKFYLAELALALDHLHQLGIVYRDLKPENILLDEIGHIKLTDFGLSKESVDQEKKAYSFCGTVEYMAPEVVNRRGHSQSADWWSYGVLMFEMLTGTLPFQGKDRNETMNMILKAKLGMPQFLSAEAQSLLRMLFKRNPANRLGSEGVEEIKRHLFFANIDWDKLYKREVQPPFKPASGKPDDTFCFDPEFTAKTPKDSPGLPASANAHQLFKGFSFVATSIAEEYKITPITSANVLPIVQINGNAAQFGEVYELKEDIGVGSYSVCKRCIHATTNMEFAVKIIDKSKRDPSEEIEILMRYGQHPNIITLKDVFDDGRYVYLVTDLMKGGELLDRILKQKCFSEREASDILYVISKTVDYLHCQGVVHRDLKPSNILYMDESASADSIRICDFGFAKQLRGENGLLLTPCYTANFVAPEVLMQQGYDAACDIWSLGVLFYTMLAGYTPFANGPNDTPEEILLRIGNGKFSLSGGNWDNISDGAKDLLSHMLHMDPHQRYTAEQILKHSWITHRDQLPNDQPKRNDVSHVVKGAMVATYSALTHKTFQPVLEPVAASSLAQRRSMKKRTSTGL

For `Oc1c(F)cc(-c2cnccc2-c2cccc(N3CCOCC3)c2)cc1F`, the EC50 in data set [1] was determined as 2.3 µM. Moreover, the IC50 in data set [2] is 0.018 µM.
Regarding `Oc1ccc(-c2cn[nH]c2-c2cc(F)c(O)c(F)c2)cc1`, the EC50 in [1] was 1.4 µM. The IC50 in data set [2] amounted to 0.006 µM.
For `Cc1ccc(-c2nc(NC(C)C)ncc2-c2cc(F)c(O)c(F)c2)cc1`, in data set [1], the EC50 was found to be 1.5 µM. Half-maximal inhibition in [2] (IC50) was put at 0.023 µM.
In the case of `CC(C)CCN1c2nc(Nc3cc(F)c(O)c(F)c3)ncc2N(C)C(=O)[C@H]1C`, the EC50 in data set [1] is 0.5 µM. The result in data set [3] was Active.
In the case of `Oc1ccc(-c2[nH]ncc2-c2ccccc2)cc1`, the EC50 in data set [1] was over 20 µM. In addition, the IC50 in data set [2] came out at 0.15 µM.
The corresponding values for `CNC(=O)c1ccc(-c2ccncc2-c2cc(F)c(O)c(F)c2)cc1` are 2.1 µM and 0.02 µM.
As for `Oc1c(F)cc(-c2cnccc2-c2ccccc2)cc1F`, in data set [1], the EC50 came to 4.2 µM. The IC50 in data set [2] turned out to be 0.06 µM.
`Oc1ccc(-c2ccncc2-c2ccc(O)cc2)cc1`: the EC50 in data set [1] was 9.3 µM. In addition, the permeability result in [4] is “permeable”. The same compound came in with an IC50 in [2] of 0.18 µM.
For `Cc1ccc(-c2ccncc2-c2cc(F)c(O)c(F)c2)cc1`, the EC50 in [1] was found to be 1.6 µM. In addition, in [2], the IC50 was found to be 0.007 µM.
The corresponding values for `Cc1cccc(-c2ccncc2-c2cc(F)c(O)c(F)c2)c1` are 4.1 µM and 0.032 µM.
As for `CN1CCN(c2ccc(-c3ccncc3-c3cc(F)c(O)c(F)c3)cc2)CC1`, the Vd in data set [5] is 1.6 L/kg. The half-life in data set [6] was 13 min. Besides, the microsomal CLint in data set [7] came out at 170 µL/min/mg. Further, the EC50 in data set [1] was 0.34 µM. This compound also gave a clearance in data set [8] of 166 mL/min/kg. Also, the IC50 in data set [2] amounted to 0.005 µM.
Take `Oc1ccc(-c2cn[nH]c2-c2ccccc2)cc1`: in data set [1], the EC50 is over 20 µM. Moreover, in data set [2], it took 2.5 µM to reach half-maximal inhibition (IC50).
For the compound `Nc1n[nH]c(-c2ccc(O)cc2)c1-c1ccccc1`, in data set [1], the EC50 amounted to 3.2 µM. Inhibition in [2] was half-maximal at 0.053 µM (IC50).
On to `CC(C)c1ccncc1-c1cc(F)c(O)c(F)c1`, for which the EC50 in data set [1] is over 20 µM. In [2], this compound had an IC50 of 0.78 µM.
The corresponding values for `COc1cccc(-c2ccncc2-c2cc(F)c(O)c(F)c2)c1` are 5.6 µM and 0.046 µM.
The corresponding values for `Oc1c(Cl)cc(-c2cnccc2-c2ccc(F)cc2)cc1Cl` are over 20 µM and 4.8 µM.
As to `CN1CCN(c2cccc(-c3ccncc3-c3cc(F)c(O)c(F)c3)c2)CC1`, the EC50 in data set [1] amounted to 1.1 µM. Further, inhibition in data set [2] was half-maximal at 0.004 µM (IC50).
As to `Oc1ccc(-c2cn[nH]c2-c2ccc(O)cc2)cc1`, the EC50 in [1] was 2.8 µM. Also, in data set [4], the permeability result is given as “permeable”. Moreover, the IC50 in [2] came to 0.024 µM.
For `COc1ccc(-c2ccncc2-c2cc(F)c(O)c(F)c2)cn1`, in [1], the EC50 came out at 5.3 µM. Also, the IC50 in [2] stood at 0.08 µM.
As for `Oc1c(F)cc(-c2cnccc2-c2cccc(-c3cn[nH]c3)c2)cc1F`, the EC50 in [1] stood at 1.1 µM. Moreover, the IC50 in data set [2] worked out at 0.005 µM.
As for `CC(C)CNc1cc(-c2ccc(N3CCN(C)CC3)cc2)c(-c2cc(F)c(O)c(F)c2)cn1`, the EC50 in data set [1] came to 2.5 µM. The IC50 in data set [2] is 0.022 µM.
Consider `CC(C)Nc1ncc(-c2cc(F)c(O)c(F)c2)c(-c2ccc(N3CCN(C)CC3)cc2)n1`, for which the EC50 in data set [1] was 0.61 µM. Moreover, the IC50 in data set [2] is 0.02 µM.
On to `Cc1ccc(-c2nc(N)ncc2-c2cc(F)c(O)c(F)c2)cc1`, for which the EC50 in [1] stood at 0.36 µM. The compound further showed a half-maximal inhibitory concentration (IC50) in [2] of 0.01 µM.
The corresponding values for `CNc1ncc(-c2cc(F)c(O)c(F)c2)c(-c2ccc(C)cc2)n1` are 0.69 µM and 0.013 µM.
As for `NCCOc1cccc(-c2ccncc2-c2cc(F)c(O)c(F)c2)c1`, the EC50 in data set [1] is 0.49 µM. Moreover, in data set [2], the half-inhibitory concentration (IC50) turned out to be 0.004 µM.
Consider `Oc1c(F)cc(-c2cnccc2C2CCNCC2)cc1F`, for which the EC50 in data set [1] is over 20 µM. For the same compound, the IC50 in [2] came out at 2.1 µM.
The corresponding values for `COc1ccc(-c2ccncc2-c2cc(F)c(O)c(F)c2)cc1` are 1.1 µM and 0.008 µM.
For `Oc1c(F)cc(-c2cnccc2-c2ccc(N3CCOCC3)cc2)cc1F`, the figures for the Activity in data set [9], in data set [10] and in data set [11] were 0%, 0.05% and 0%, respectively. For the same compound, in data set [1], the EC50 stood at 0.21 µM. Also, the result in data set [3] was inactive. In [2], this compound returned an IC50 of 0.004 µM.
As for `Cc1ccc(Nc2cc(-c3ccc(N4CCN(C)CC4)cc3)c(-c3cc(F)c(O)c(F)c3)cn2)cc1`, in data set [1], the EC50 is 0.69 µM. In data set [2], this compound had an IC50 of 0.006 µM.
Consider `Oc1c(F)cc(-c2cnccc2-c2ccc(N3CCNCC3)cc2)cc1F`, for which the half-maximal effective concentration (EC50) in data set [1] stood at 0.14 µM. In addition, the IC50 in [2] was 0.006 µM.
The corresponding values for `Oc1ccc(-c2ccncc2-c2cc(F)c(O)c(F)c2)cc1` are 6.4 µM and 0.05 µM.
Turning to `CNc1cc(-c2ccc(N3CCN(C)CC3)cc2)c(-c2cc(F)c(O)c(F)c2)cn1`, the EC50 in [1] turned out to be 0.58 µM. Also, the concentration for half-maximal inhibition (IC50) in data set [2] worked out at 0.014 µM.
Consider `CN1CCN(c2ccc(-c3cc(N)ncc3-c3cc(F)c(O)c(F)c3)cc2)CC1`, for which the half-maximal effective concentration (EC50) in data set [1] was 0.44 µM. Moreover, the IC50 in data set [2] came to 0.006 µM.
In the case of `Oc1c(F)cc(-c2cnccc2C2CCOCC2)cc1F`, the EC50 in data set [1] came to 2.2 µM. Further, in data set [2], the IC50 turned out to be 0.13 µM.
On to `Oc1c(F)cc(-c2cnccc2-c2ccc(F)cc2)cc1F`, for which the 50% effective concentration (EC50) in data set [1] stood at 10.4 µM. Besides, the IC50 in data set [2] amounted to 0.094 µM.
